Data published in ChEMBL document CHEMBL5653631, “A Potent and Selective ULK1 Inhibitor Suppresses Autophagy and Sensitizes Cancer Cells to Nutrient Stress” (iScience, 2018).
One block for each molecule: values may come before it.

How the values were obtained:
[1] = target: T1, Receptor-interacting serine/threonine-protein kinase 1 (Homo sapiens) (UniProt Q13546); test: Inhibition of human recombinant RIPK1 at 500 nM related to control ULK1
T1 sequence (whole entry): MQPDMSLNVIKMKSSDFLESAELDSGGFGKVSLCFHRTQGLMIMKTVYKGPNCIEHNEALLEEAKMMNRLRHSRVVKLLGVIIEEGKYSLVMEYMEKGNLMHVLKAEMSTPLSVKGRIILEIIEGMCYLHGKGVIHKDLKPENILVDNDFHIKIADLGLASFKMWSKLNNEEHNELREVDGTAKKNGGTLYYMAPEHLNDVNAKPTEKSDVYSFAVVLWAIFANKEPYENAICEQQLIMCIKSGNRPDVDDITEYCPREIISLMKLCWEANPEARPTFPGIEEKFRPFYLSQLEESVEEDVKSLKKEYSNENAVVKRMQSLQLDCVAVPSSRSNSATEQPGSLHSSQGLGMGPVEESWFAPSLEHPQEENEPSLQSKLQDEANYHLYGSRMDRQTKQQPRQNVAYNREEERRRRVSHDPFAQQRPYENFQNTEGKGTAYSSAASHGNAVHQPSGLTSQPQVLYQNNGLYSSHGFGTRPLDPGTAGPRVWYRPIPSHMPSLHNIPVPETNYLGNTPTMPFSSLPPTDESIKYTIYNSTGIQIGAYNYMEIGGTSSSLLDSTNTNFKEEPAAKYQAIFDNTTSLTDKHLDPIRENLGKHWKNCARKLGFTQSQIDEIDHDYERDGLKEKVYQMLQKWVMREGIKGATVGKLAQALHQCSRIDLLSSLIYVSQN

[2] = target: Serine/threonine-protein kinase SBK1 (Homo sapiens) (UniProt Q52WX2); test: Inhibition of human recombinant SBK1 at 15 nM in presence of ATP by radiometric assay relative to control
Serine/threonine-protein kinase SBK1 (Homo sapiens), sequence (Q52WX2 whole entry): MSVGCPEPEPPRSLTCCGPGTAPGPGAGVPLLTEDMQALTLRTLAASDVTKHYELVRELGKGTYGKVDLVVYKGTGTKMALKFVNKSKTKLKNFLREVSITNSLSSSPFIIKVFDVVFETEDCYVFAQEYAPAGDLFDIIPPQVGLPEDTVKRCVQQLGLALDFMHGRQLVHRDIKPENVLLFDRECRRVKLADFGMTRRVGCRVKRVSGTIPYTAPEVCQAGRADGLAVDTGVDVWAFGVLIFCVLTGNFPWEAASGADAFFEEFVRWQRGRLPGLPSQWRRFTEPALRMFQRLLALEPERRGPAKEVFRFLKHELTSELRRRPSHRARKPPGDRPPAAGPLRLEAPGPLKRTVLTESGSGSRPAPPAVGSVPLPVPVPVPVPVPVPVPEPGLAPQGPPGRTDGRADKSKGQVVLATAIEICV

[3] = target: Casein kinase II subunit alpha' (Homo sapiens) (UniProt P19784); test: Inhibition of human recombinant CK2a2 at 15 nM related to control ULK1
Casein kinase II subunit alpha' (Homo sapiens), sequence (P19784 whole entry, looked up): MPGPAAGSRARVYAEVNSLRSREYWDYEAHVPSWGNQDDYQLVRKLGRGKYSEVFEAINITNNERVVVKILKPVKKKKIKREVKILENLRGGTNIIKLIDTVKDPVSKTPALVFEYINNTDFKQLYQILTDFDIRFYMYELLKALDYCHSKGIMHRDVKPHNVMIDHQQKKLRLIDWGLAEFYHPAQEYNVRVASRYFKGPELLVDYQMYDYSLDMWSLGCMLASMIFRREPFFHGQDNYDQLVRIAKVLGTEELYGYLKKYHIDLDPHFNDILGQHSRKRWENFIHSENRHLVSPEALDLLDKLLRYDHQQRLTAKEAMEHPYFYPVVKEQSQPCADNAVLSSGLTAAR

[4] = target: T2, Aurora kinase A (Homo sapiens) (UniProt O14965); test: Inhibition of human recombinant AurA at 40 nM related to control ULK1
T2 sequence (whole entry): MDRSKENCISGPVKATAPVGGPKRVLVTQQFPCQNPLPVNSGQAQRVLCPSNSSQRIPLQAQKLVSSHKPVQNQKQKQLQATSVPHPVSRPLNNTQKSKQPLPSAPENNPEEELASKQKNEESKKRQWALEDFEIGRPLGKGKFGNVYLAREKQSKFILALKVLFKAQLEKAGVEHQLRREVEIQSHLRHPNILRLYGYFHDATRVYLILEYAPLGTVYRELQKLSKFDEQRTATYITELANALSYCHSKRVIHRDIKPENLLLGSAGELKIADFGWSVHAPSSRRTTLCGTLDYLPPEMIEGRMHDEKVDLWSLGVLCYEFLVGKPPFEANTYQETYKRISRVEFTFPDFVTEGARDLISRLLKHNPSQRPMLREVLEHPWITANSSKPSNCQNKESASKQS
How it was run: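 Radiometric activity assays in a panel of 327 human recombinant kinases, each run in duplicate at one inhibitor concentration. Activity remaining is expressed as percent of vehicle control, and percent inhibition is calculated as 100% minus percent activity remaining.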

[5] = target: Mitogen-activated protein kinase kinase kinase kinase 1 (Homo sapiens) (UniProt Q92918); test: Inhibition of human recombinant HPK1 at 40 nM in presence of ATP by radiometric assay relative to control
Mitogen-activated protein kinase kinase kinase kinase 1 (Homo sapiens), sequence (Q92918 whole entry, looked up): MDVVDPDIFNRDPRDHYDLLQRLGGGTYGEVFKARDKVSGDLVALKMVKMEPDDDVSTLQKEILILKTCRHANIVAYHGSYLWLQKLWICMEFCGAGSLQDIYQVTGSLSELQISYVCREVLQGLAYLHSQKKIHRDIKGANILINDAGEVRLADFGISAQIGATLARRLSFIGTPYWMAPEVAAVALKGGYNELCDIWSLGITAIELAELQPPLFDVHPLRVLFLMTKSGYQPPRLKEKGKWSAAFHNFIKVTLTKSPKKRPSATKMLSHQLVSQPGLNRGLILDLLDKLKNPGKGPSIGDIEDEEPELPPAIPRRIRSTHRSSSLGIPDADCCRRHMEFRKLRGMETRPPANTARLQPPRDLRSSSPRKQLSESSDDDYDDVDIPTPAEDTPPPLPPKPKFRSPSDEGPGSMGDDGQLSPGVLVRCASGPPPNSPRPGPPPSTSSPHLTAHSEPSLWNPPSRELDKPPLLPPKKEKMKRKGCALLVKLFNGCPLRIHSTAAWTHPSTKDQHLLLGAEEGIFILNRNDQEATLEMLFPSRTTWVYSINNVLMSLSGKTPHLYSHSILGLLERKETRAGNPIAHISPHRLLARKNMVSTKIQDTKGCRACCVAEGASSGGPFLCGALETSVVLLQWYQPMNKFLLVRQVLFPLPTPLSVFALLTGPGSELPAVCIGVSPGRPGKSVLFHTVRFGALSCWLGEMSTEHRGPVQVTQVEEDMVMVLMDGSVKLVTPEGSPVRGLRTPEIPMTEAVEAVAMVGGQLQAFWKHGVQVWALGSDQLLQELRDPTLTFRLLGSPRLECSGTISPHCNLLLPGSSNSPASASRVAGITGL

[6] = target: T3, Ephrin type-B receptor 4 (Homo sapiens) (UniProt P54760); test: Inhibition of human recombinant EphB4 at 40 nM related to control ULK1
T3 sequence (whole entry): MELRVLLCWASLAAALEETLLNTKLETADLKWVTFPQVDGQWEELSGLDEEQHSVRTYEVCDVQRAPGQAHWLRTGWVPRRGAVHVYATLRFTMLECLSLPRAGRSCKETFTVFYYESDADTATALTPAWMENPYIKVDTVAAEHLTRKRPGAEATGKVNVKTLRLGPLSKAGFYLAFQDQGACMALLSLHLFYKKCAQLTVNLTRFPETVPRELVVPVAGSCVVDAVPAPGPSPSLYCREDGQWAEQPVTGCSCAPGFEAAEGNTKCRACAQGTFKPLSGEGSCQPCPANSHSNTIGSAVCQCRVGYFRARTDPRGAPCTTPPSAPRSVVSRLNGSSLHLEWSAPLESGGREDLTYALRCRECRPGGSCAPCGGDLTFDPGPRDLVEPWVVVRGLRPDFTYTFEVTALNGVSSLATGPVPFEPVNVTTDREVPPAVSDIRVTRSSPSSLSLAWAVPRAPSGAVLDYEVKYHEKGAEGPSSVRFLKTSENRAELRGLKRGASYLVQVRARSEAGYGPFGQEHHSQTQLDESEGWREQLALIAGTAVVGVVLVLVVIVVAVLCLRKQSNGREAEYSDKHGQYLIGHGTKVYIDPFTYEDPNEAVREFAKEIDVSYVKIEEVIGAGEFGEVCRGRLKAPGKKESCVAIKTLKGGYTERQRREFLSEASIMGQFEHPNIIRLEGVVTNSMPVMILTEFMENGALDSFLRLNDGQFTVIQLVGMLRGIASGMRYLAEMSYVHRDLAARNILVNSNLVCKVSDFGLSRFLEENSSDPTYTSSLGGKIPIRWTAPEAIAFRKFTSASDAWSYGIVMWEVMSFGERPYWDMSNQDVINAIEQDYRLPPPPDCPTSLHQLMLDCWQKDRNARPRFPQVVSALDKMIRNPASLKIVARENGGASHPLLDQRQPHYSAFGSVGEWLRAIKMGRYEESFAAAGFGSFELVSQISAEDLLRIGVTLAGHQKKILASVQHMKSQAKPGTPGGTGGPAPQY

- fold change (FC) [1]: 0.09
SMILES: CNC(=O)c1ccccc1Oc1nc(Nc2cc(OC)c(OC)c(OC)c2)ncc1Br

- inhibition [2]: 5%
- fold change (FC) [3]: 0.06
SMILES: CC(C)[C@H](NC(=O)c1cc(-c2cnn3cc(-c4ccc(OCCN5CCCCC5)cc4)cnc23)cs1)C(F)(F)F

- fold change (FC) [4]: 0.3
- inhibition [5]: 0%
- fold change (FC) [6]: 0
SMILES: O=C(N[C@@H](C1CC1)C(F)(F)F)c1cc(-c2cnn3cc(-c4ccc(F)cc4)cnc23)cs1
